Active and inactive are the calls of the source. The calls are words filed in the database; no cut-off is given here.
Experiments:
[1] = molecular target: T1, Polyunsaturated fatty acid lipoxygenase ALOX15 (Homo sapiens, UniProt P16050); experiment: Inhibition of human reticulocyte 15-lipoxygenase-1 by UV-visible spectrophotometry
T1 sequence (P16050 whole entry): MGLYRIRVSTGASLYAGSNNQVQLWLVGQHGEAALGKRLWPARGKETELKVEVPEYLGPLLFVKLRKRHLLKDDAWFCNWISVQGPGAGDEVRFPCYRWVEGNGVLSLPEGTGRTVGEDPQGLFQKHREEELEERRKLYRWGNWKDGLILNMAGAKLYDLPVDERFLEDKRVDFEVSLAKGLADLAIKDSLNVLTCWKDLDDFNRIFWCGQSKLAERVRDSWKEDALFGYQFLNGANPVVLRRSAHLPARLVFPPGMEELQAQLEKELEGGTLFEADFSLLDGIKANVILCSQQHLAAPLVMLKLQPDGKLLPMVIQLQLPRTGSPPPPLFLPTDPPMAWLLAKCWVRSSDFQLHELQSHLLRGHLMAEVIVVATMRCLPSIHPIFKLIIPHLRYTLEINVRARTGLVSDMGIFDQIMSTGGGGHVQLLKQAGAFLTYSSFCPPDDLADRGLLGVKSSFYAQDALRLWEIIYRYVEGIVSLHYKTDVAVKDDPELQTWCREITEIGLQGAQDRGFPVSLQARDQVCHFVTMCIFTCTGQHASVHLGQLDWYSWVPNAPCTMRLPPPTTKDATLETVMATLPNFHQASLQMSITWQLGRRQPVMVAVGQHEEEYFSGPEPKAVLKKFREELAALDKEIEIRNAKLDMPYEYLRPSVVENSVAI
Procedure, shortened: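 Purified h15-LOX-1 (~60 nM total protein) in stirred 2 mL reactions at 23°C, 25 mM HEPES pH 7.5, 0.01% Triton X-100, 10 μM AA. Rate followed as conjugated diene formation at 234 nm. IC50 from at least five inhibitor concentrations by hyperbolic saturation fit, triplicate. Weak inhibitors approximated from one-point screen at 25 μM (triplicate).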

[2] = molecular target: T2, Polyunsaturated fatty acid 5-lipoxygenase (Homo sapiens, UniProt P09917); experiment: Inhibition of human leukocyte 5-lipoxygenase by UV-visible spectrophotometry
T2 sequence (P09917 whole entry): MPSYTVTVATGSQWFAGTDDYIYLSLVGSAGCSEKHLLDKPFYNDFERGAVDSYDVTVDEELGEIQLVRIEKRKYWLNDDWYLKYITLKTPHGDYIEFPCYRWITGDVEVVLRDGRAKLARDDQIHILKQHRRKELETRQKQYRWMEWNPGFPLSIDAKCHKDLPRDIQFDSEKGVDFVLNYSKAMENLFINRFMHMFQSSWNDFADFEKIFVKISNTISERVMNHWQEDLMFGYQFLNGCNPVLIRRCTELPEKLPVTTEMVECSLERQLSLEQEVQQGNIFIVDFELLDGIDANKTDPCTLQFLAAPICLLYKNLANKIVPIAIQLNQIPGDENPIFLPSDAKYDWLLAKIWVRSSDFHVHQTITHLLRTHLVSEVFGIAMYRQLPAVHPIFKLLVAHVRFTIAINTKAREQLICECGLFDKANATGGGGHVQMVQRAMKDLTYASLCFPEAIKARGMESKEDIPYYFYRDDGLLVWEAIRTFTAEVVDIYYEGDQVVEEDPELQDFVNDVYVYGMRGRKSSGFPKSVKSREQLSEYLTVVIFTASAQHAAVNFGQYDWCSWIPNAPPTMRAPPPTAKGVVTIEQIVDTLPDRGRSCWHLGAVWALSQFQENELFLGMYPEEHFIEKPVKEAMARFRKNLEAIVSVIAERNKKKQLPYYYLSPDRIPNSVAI

[3] = molecular target: T3, Polyunsaturated fatty acid lipoxygenase ALOX15 (Oryctolagus cuniculus, UniProt P12530); experiment: Inhibition of rabbit reticulocyte 15-LOX by UV-visible spectrophotometry
T3 sequence (P12530 whole entry): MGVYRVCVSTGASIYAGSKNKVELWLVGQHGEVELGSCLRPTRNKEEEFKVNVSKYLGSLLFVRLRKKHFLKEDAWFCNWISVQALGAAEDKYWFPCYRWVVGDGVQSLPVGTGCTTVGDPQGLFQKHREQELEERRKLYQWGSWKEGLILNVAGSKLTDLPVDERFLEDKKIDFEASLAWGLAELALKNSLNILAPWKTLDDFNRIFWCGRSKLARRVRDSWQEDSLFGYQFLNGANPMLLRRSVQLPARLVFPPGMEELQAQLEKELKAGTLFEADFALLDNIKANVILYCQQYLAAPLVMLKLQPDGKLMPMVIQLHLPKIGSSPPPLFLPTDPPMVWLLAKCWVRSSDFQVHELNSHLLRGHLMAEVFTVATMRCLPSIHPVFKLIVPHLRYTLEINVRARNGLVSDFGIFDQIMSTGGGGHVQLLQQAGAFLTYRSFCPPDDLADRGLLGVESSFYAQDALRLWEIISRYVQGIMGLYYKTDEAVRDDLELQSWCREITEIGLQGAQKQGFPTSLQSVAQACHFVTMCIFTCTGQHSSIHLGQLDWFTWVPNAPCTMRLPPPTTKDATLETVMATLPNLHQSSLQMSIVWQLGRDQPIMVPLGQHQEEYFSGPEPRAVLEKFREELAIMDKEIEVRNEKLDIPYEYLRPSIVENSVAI
Procedure, shortened: (§1)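 Enzyme was h15-LOX-2 (~200 nM) or rabbit 15-LOX (~50 nM), in 25 mM HEPES pH 7.5, 0.01% Triton X-100, 10 μM AA, stirred 2 mL at 23°C. Product was monitored at 234 nm.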

[4] = Inhibition of soybean 15-lipoxygenase-1 by UV-visible spectrophotometry; design: species or system Glycine max
Procedure, shortened: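 Soybean 15-LOX-1 (~2 nM) was assayed in 100 mM borate pH 9.2, 0.01% Triton X-100, 10 μM AA, stirred 2 mL at 23°C. Conjugated diene was read at 234 nm.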

[5] = test system: Glycine max; experiment: Irreversible inhibition of soybean 15-lipoxygenase-1
Procedure, shortened: (§2)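 Time-dependent inactivation: h15-LOX-1 or s15-LOX-1 was incubated on ice with neat oxo-lipid oil (no solvent) at ≥5 concentrations for varied times. Residual activity was then measured under the UV 234 nm assay conditions for each enzyme and compared with an enzyme-only control. ka was taken as the slope of ln(% activity) versus time, and Ki and k2 from a replot of ka versus [I].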

[6] = molecular target: T4, Polyunsaturated fatty acid lipoxygenase ALOX15B (Homo sapiens, UniProt O15296); experiment: Inhibition of human reticulocyte 15-lipoxygenase-2 by UV-visible spectrophotometry; details: in the assay text read “epithelial” for “reticulocyte”; procedure, shortened: as §1
T4 sequence (O15296 whole entry): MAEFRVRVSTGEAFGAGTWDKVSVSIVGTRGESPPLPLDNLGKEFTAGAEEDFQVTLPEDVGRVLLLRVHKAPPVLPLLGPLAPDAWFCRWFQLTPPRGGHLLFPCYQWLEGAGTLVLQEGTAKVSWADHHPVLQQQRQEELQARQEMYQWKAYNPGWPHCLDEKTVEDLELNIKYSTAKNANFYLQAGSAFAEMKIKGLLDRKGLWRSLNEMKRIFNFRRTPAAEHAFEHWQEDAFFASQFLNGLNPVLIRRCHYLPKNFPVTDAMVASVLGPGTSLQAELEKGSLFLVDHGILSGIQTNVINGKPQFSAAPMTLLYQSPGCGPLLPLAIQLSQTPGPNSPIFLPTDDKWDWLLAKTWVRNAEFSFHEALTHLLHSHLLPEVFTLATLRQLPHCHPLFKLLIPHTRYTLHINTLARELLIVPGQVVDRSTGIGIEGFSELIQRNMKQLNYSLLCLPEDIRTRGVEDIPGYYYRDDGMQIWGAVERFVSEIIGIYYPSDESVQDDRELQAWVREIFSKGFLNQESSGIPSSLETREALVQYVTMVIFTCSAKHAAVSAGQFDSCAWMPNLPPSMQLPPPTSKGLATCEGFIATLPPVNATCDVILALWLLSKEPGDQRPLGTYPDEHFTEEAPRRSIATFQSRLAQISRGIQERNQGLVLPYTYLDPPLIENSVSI

[7] = molecular target: T5, Polyunsaturated fatty acid lipoxygenase ALOX12 (Homo sapiens, UniProt P18054); experiment: Inhibition of human platelet 12-lipoxygenase by UV-visible spectrophotometry
T5 sequence (P18054 whole entry): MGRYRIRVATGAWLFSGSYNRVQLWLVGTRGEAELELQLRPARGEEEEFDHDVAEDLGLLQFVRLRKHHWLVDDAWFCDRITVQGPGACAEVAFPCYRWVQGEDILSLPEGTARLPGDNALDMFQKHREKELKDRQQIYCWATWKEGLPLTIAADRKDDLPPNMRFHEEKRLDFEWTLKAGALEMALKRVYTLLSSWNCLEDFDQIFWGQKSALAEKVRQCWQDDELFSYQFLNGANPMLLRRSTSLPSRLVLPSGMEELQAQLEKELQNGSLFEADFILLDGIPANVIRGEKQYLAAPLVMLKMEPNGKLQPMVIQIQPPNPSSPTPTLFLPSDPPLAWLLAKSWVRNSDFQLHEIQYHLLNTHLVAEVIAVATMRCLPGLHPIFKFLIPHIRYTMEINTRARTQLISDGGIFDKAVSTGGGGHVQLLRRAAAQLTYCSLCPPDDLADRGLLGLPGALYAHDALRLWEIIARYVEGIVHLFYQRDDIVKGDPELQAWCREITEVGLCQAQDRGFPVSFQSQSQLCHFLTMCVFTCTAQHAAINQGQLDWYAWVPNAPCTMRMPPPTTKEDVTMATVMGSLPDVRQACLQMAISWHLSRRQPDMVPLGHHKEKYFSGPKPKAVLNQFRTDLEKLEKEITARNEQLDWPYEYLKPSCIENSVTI
Procedure, shortened: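 h12-LOX (~100 nM total protein) in 25 mM HEPES pH 8.0, 0.01% Triton X-100, 10 μM AA, run as stirred 2 mL reactions at 23°C. Diene formation was read at 234 nm.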

[8] = molecular target: T6, Polyunsaturated fatty acid lipoxygenase ALOX12 (Homo sapiens) (UniProt P18054)
T6 sequence (whole entry): T5 sequence (P18054 whole entry)

[9] = molecular target: T6, Polyunsaturated fatty acid lipoxygenase ALOX12 (Homo sapiens); remark: listed apart in the source
[10] = molecular target: T1, Polyunsaturated fatty acid lipoxygenase ALOX15; experiment: Irreversible inhibition of human reticulocyte 15-lipoxygenase-1 by assessed as equilibrium inhibitor constant; procedure, shortened: as §2

Compound	IC50 [1] [µM]	IC50 ([2]; read-out: IC50) [µM]	IC50 [3] [µM]	IC50 [4] [µM]	inhibition [5]	IC50 [6] [µM]	IC50 [7] [µM]	IC50 [2]	Kic [8] [µM]	Kiuc [9] [µM]	Ki [10] [µM]
CCCCCC(=O)/C=C/C=C\CCCCCCCC(=O)O	> 100	> 100	> 100	> 100	inactive	> 100	> 100				
CCCCC/C=C\C/C=C\C/C=C\C=C\C(=O)CCCC(=O)O [5-OXO-ETE]	> 25		> 25	> 100		> 100	15	Not Active			
CCCCCC(=O)/C=C/C=C\C/C=C\C/C=C\CCCC(=O)O	> 25	> 100	> 50	> 100		> 100	1		0.087	2.1	
CCCCC/C=C\CC(=O)/C=C/C=C\C/C=C\CCCC(=O)O	3	> 50	> 50	> 100		> 100	8				36.8

Reference: ChEMBL document CHEMBL3352671, “Inhibitory and mechanistic investigations of oxo-lipids with human lipoxygenase isozymes” (Bioorg Med Chem, 2014)
